Values after ≈ are worked out from the molar mass of the structure shown.
Columns and labels:
[1] = test system: Peptoniphilus asaccharolyticus; test: In vitro antibacterial activity was tested for Pepto asac PA 3-1; assay type: functional
How it was run: (§1)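 Microtitration (microdilution) MIC determination in μg/mL against a panel of Gram-positive, Gram-negative and anaerobic organisms. Values come from duplicate or triplicate experiments and are stated accurate to ±50%.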

Klebsiella pneumoniae = test: In vitro antibacterial activity was tested for Klebsiella pneumoniae MGH-2; assay type: functional; how it was run: as §1
Escherichia coli [2] = test: In vitro antibacterial activity was tested for Escherichia coli Vogel; assay type: functional; how it was run: as §1
Enterobacter cloacae = test: In vitro antibacterial activity was tested for Enterobacter cloacae HA2646; assay type: functional
Streptococcus pyogenes = test: In vitro antibacterial activity was tested for Streptococcus pyogenes C203; assay type: functional; how it was run: as §1
Bacteroides fragilis = test: In vitro antibacterial activity against Bacteroides fragilis BFA; assay type: functional; how it was run: as §1
Escherichia coli [3] = test: In vitro antibacterial activity was tested for Escherichia coli H560; assay type: functional; how it was run: as §1
Staphylococcus aureus [4] = test: In vitro antibacterial activity was tested for Staphylococcus aureus UC-76; assay type: functional; how it was run: as §1
Clostridioides difficile = test: In vitro antibacterial activity was tested for Clostridium diff CD1-1; assay type: functional
Staphylococcus aureus [5] = test: In vitro antibacterial activity was tested for Staphylococcus aureus H228; assay type: functional; how it was run: as §1
Streptococcus pneumoniae = test: In vitro antibacterial activity was tested for Streptococcus pneumoniae SV-1; assay type: functional; how it was run: as §1
Cutibacterium acnes = test: In vitro antibacterial activity was tested for Propion acnes PA5-1; assay type: functional; how it was run: as §1
V79 = test: Clonogenic cytotoxicity against Chinese hamster V-79 cells; assay type: functional, cell-based; conditions: Cricetulus griseus
Clostridium perfringens = test: In vitro antibacterial activity against Clostridium perfringens CP 3-1; assay type: functional
Providencia rettgeri = test: In vitro antibacterial activity was tested for Providencia rettgeri H1771; assay type: functional; how it was run: as §1
Pseudomonas aeruginosa = test: In vitro antibacterial activity was tested for Pseudomonas aeruginosa UI-18; assay type: functional; how it was run: as §1
Enterococcus faecalis = test: In vitro antibacterial activity was tested for Streptococcus faecalis MGH-2; assay type: functional; how it was run: as §1

Structure (SMILES) | MIC [1] [µg/mL] | MIC (Klebsiella pneumoniae) [µg/mL] | MIC (Escherichia coli [2]) [µg/mL] | MIC (Enterobacter cloacae) [µg/mL] | MIC (Streptococcus pyogenes) [µg/mL] | MIC (Bacteroides fragilis) [µg/mL] | MIC (Escherichia coli [3]) [µg/mL] | MIC (Staphylococcus aureus [4]) [µg/mL] | MIC (Clostridioides difficile) [µg/mL] | MIC (Staphylococcus aureus [5]) [µg/mL] | MIC (Streptococcus pneumoniae) [µg/mL] | MIC (Cutibacterium acnes) [µg/mL] | IC50 (V79) [µg/mL] | MIC (Clostridium perfringens) [µg/mL] | MIC (Providencia rettgeri) [µg/mL] | MIC (Pseudomonas aeruginosa) [µg/mL] | MIC (Enterococcus faecalis) [µg/mL]
CCOc1c(N2CCC(N)C2)c(F)cc2c(=O)c(C(=O)O)cn(C3CC3)c12 (stereo not drawn) | 0.8 (≈ 2.13 µM) | 0.2 (≈ 0.533 µM) | 0.05 (≈ 0.133 µM) | 0.1 (≈ 0.266 µM) | 0.2 (≈ 0.533 µM) | 1.6 (≈ 4.26 µM) | 0.05 (≈ 0.133 µM) | 0.013 (≈ 0.0346 µM) | 3.1 (≈ 8.26 µM) | 0.05 (≈ 0.133 µM) | 0.1 (≈ 0.266 µM) | 3.1 (≈ 8.26 µM) | 210 (≈ 559 µM) | 0.8 (≈ 2.13 µM) | 0.4 (≈ 1.07 µM) | 3.1 (≈ 8.26 µM) | 0.1 (≈ 0.266 µM)
NC1CCCN(c2c(F)cc3c(=O)c(C(=O)O)cn(C4CC4)c3c2Cl)C1 (stereo not drawn) | 0.4 (≈ 1.05 µM) |  |  |  |  | 0.2 (≈ 0.527 µM) |  |  | 0.4 (≈ 1.05 µM) |  |  | 0.2 (≈ 0.527 µM) |  | 0.1 (≈ 0.263 µM) |  |  | 
NC1CCCN(c2nc3c(cc2F)c(=O)c(C(=O)O)cn3C2CC2)C1 (stereo not drawn) | 6.3 (≈ 18.2 µM) |  |  |  |  | 25 (≈ 72.2 µM) |  |  | > 25 |  |  | 6.3 (≈ 18.2 µM) |  | 0.8 (≈ 2.31 µM) |  |  | 
COc1c(N2CC[C@H](N)C2)c(F)c(N)c2c(=O)c(C(=O)O)cn(C3CC3)c12 | 1.6 (≈ 4.25 µM) | 0.1 (≈ 0.266 µM) | 0.05 (≈ 0.133 µM) | 0.05 (≈ 0.133 µM) | 0.05 (≈ 0.133 µM) | 1.6 (≈ 4.25 µM) | 0.05 (≈ 0.133 µM) | 0.013 (≈ 0.0345 µM) | 3.1 (≈ 8.24 µM) | 0.025 (≈ 0.0664 µM) | 0.025 (≈ 0.0664 µM) | 1.6 (≈ 4.25 µM) |  | 0.8 (≈ 2.13 µM) | 0.2 (≈ 0.531 µM) | 0.8 (≈ 2.13 µM) | 0.1 (≈ 0.266 µM)
Nc1c(F)c(N2CCCC(N)C2)c(F)c2c1c(=O)c(C(=O)O)cn2C1CC1 (stereo not drawn) |  |  |  |  |  |  |  |  |  |  |  |  | 19 (≈ 50.2 µM) |  |  |  | 
COc1c(N2CC[C@@H](N)C2)c(F)cc2c(=O)c(C(=O)O)cn(C3CC3)c12 | 0.4 (≈ 1.11 µM) | 0.025 (≈ 0.0692 µM) | 0.025 (≈ 0.0692 µM) | 0.025 (≈ 0.0692 µM) | 0.05 (≈ 0.138 µM) | 0.4 (≈ 1.11 µM) | 0.025 (≈ 0.0692 µM) | 0.025 (≈ 0.0692 µM) | 0.8 (≈ 2.21 µM) | 0.05 (≈ 0.138 µM) | 0.05 (≈ 0.138 µM) | 0.2 (≈ 0.553 µM) |  | 0.5 (≈ 1.38 µM) | 0.05 (≈ 0.138 µM) | 0.8 (≈ 2.21 µM) | 0.05 (≈ 0.138 µM)
COc1c(N2CCNCC2)c(F)cc2c(=O)c(C(=O)O)cn(C3CC3)c12 | 3.1 (≈ 8.58 µM) | 0.1 (≈ 0.277 µM) | 0.05 (≈ 0.138 µM) | 0.025 (≈ 0.0692 µM) | 0.1 (≈ 0.277 µM) | 0.8 (≈ 2.21 µM) | 0.025 (≈ 0.0692 µM) | 0.05 (≈ 0.138 µM) | 1.6 (≈ 4.43 µM) | 0.2 (≈ 0.553 µM) | 0.1 (≈ 0.277 µM) | 0.4 (≈ 1.11 µM) |  | 0.4 (≈ 1.11 µM) | 0.1 (≈ 0.277 µM) | 0.8 (≈ 2.21 µM) | 0.2 (≈ 0.553 µM)
COc1c(N2CCC(CN)CC2)c(F)cc2c(=O)c(C(=O)O)cn(C3CC3)c12 | 0.4 (≈ 1.03 µM) | 0.2 (≈ 0.514 µM) | 0.1 (≈ 0.257 µM) | 0.1 (≈ 0.257 µM) | 0.025 (≈ 0.0642 µM) | 0.8 (≈ 2.05 µM) | 0.1 (≈ 0.257 µM) | 0.05 (≈ 0.128 µM) | 0.8 (≈ 2.05 µM) | 0.1 (≈ 0.257 µM) | 0.025 (≈ 0.0642 µM) | 0.4 (≈ 1.03 µM) | 94 (≈ 241 µM) | 0.4 (≈ 1.03 µM) | 0.4 (≈ 1.03 µM) | 1.6 (≈ 4.11 µM) | 0.05 (≈ 0.128 µM)
